Consider twelve molecules from ChEMBL document CHEMBL4257510, “Mercaptoacetate thioesters and their hydrolysate mercaptoacetic acids jointly inhibit metallo-β-lactamase L1” (Medchemcomm, 2018).

The subject of data set [1] is Bacteria. As to the kind of experiment: Inhibition of bacterial metallo-beta-lactamase ImiS expressed in Escherichia coli BL21 (DE3) at 20 uM using imipenem as substrate preincubated for 30 mins followed by substrate addition.
In data set [2] the test system is Bacteria. In words: Inhibition of bacterial metallo-beta-lactamase NDM1 expressed in Escherichia coli BL21 (DE3) at 20 uM using cefazolin as substrate preincubated for 30 mins followed by substrate addition.
Data set [3] has as its system Bacteria. In words: Inhibition of bacterial metallo-beta-lactamase L1 expressed in Escherichia coli BL21 (DE3) assessed as cefazolin MIC at 16 ug/ml after 16 hrs by broth macrodilution method (reference value: 32 ug/ml). An outline of the steps: (§1)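 E. coli BL21(DE3) carrying pET26b-L1 was grown overnight in Mueller-Hinton broth at 37 °C, pelleted and resuspended to OD600 0.1. MICs were determined by CLSI broth macrodilution after at least 16 h at 37 °C, taking the lowest concentration with no visible growth. Triplicates in at least two independent experiments; highest MIC reported.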

Data set [4] relates to Escherichia coli. As to the kind of experiment: Potentiation of cefazolin-mediated antibacterial activity against Escherichia coli BL21(DE3) assessed as cefazolin MIC at 16 ug/ml after 16 hrs by broth macrodilution method (reference value: 4 ug/ml). Type of data set: functional. An outline of the steps: as §1
The subject of data set [5] is Bacteria. In words: Inhibition of bacterial metallo-beta-lactamase L1 expressed in Escherichia coli BL21 (DE3) assessed as decrease in cefazolin MIC at 16 ug/ml after 16 hrs by broth macrodilution method relative to control. In outline:
as §1

Data set [6] concerns Bacteria. In words: Inhibition of bacterial metallo-beta-lactamase L1 expressed in Escherichia coli BL21 (DE3) at 20 uM using cefazolin as substrate preincubated for 30 mins followed by substrate addition relative to control.
Data set [7] in a line: Inhibition of bacterial metallo-beta-lactamase L1 expressed in Escherichia coli BL21 (DE3) using cefazolin as substrate preincubated for 30 mins followed by substrate addition. Details: species or system Bacteria. In outline: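 IC50 measured at 25 °C with 50 µM cefazolin and inhibitor varied over 0.01–2 µM, after 30 min enzyme–inhibitor pre-incubation. Compounds were dissolved in DMSO and diluted in 30 mM Tris pH 7.0, with final DMSO below 0.1%.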

A short description of data set [8]: Drug metabolism assessed as bacterial metallo-beta-lactamase L1-mediated hydrolysis measured every 2 hrs for 24 hrs by UV-Vis spectroscopic analysis. The conditions noted are these: bacteria. Type of data set: ADME. An outline of the steps: (§2)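 Thioester in Tris buffer at pH 6.0, 7.0 or 8.5, or at pH 7.0 with increasing L1 concentration. Absorbance at 245 nm was recorded every 2 h over 24 h.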

Data set [9] can be described thus: Stability in Tris buffer at pH 6 to 8.5 measured every 2 hrs for 24 hrs by UV-Vis spectroscopic analysis. The conditions noted are these: pH 6, 24 h. Type of data set: physicochemical. In outline:
as §2

The test system of data set [10] is Bacteria. As to the kind of experiment: Binding affinity to bacterial metallo-beta-lactamase L1 expressed in Escherichia coli BL21 (DE3) treated with 2-(((4-Chlorobenzoyl)methionyl)thio)acetic acid at 2 to 10 mM after 1 hr by STD NMR method. In outline: (§3)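 1H STD-NMR at 300 MHz on-resonance and 2000 MHz off-resonance saturation. Total saturation time 1.5 s, relaxation delay 2.5 s. Samples were run in D2O with 5% DMSO-d6 and 150 mM NaCl at pH 7.5, after 1 h pre-incubation. Compound came from 100 mM stock in DMSO-d6.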

Data set [11] deals with Bacteria. As to the kind of experiment: Binding affinity to bacterial metallo-beta-lactamase L1 expressed in Escherichia coli BL21 (DE3) assessed as change in entropy by ITC method. (In ITC the heat of successive injections is recorded.)
Data set [12] relates to Bacteria. In words: Binding affinity to bacterial metallo-beta-lactamase L1 expressed in Escherichia coli BL21 (DE3) assessed as change in gibbs free energy by ITC method.
Data set [13] has as its system L929. As to the kind of experiment: Cytotoxicity against mouse L929 cells up to 200 uM after 48 hrs by CCK8 assay. The data set is classed as cell-based. As to conditions: l929, 48 h. For orientation: Formazan colour is commonly taken as a measure of viable cells.
Data set [14] can be described thus: Binding affinity to bacterial metallo-beta-lactamase L1 expressed in Escherichia coli BL21 (DE3) by ITC method. Details: species or system Bacteria.
Data set [15] concerns Bacteria. As to the kind of experiment: Binding affinity to bacterial metallo-beta-lactamase L1 expressed in Escherichia coli BL21 (DE3) assessed as change in enthalpy by ITC method.
Data set [16] can be described thus: Drug level assessed as bacterial metallo-beta-lactamase L1-mediated compound formation treated with 2-(((4-Chlorobenzoyl)methionyl)thio)acetic acid by HPLC method. The conditions noted are these: bacteria. Type of data set: ADME. In outline:
(§4)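 L1-mediated hydrolysis of thioester followed by HPLC under IC50 assay conditions, on a C18 column (150 × 4.6 mm, 5 µm) at 1.0 mL/min.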

Data set [17] can be described thus: Retention time of compound by HPLC method. Type of data set: physicochemical. In outline:
as §4

Data set [18] deals with Bacteria. In words: Binding affinity to bacterial metallo-beta-lactamase L1 expressed in Escherichia coli BL21 (DE3) at 2 to 10 mM after 1 hr by STD NMR method. An outline of the steps: as §3

The structures appear in SMILES notation. pIC50, pKd: −log10 of the molar value. The source made the active and inactive calls. No cut-off for these calls is given here.

On to `O=C(O)CSC(=O)[C@H](Cc1c[nH]c2ccccc12)NC(=O)c1ccc(Br)cc1`, for which the inhibition entry in [1] and in data set [2] was “inactive” each time. The MIC in data set [3] worked out at 16 µg/mL; in data set [4] it was 4 µg/mL. The fold change (FC) in data set [5] is 2 to 4. Also, in data set [6], the inhibition – broadly, the share of the control response that was lost under treatment – was 90 to 95%. In data set [7], the pIC50 (as a rule, −log10 of the IC50, conventionally taken in molar units) is 6.06.
With `O=C(O)CSC(=O)[C@H](Cc1c[nH]c2ccccc12)NC(=O)c1ccc(F)cc1`, the inhibition result in [1] and in data set [2] was “inactive” throughout. Further, the MIC in data set [3] amounted to 16 µg/mL; in data set [4], 4 µg/mL. In addition, the fold change (FC) in data set [5] fell in the range of 2 to 4. Moreover, the inhibition in [6] lay in the range of 90 to 95%. In addition, in [7], the pIC50 was 6.12.
Regarding `O=C(O)CSC(=O)[C@H](Cc1c[nH]c2ccccc12)NC(=O)c1ccc(C(F)(F)F)cc1`, the inhibition entry in [1] and in [2] was “inactive” in each case. The results for the MIC in data set [3] and in data set [4] were 16 µg/mL and 4 µg/mL, respectively. In data set [5], the fold change (FC) lay within 2 to 4. Also, in data set [6], the inhibition lay in the range of 90 to 95%. Moreover, in data set [7], the pIC50 was 5.99.
Take `O=C(O)CSC(=O)[C@H](Cc1c[nH]c2ccccc12)NC(=O)c1ccc([N+](=O)[O-])cc1`: the inhibition entry in data set [1] and in data set [2] was “inactive” throughout. Moreover, in data set [8], the Drug metabolism result is “Metabolite_Detected”. Also, the MIC in [3] was determined as 8 µg/mL; in [4] it was 4 µg/mL. Further, the fold change (FC) in [5] is 2 to 4. In [6], this molecule gave an inhibition of 90 to 95%. Further, in data set [7], the pIC50 is 6.43. The Stability result in data set [9] is given as “Stable”.
On to `O=C(O)CS`, for which the outcome in data set [10] was Active.
As for `CSCC[C@H](NC(=O)c1ccc([N+](=O)[O-])cc1)C(=O)SCC(=O)O`, the inhibition result in data set [1] and in data set [2] was “inactive” throughout. For the same molecule, the Drug metabolism entry in [8] is on record as “Metabolite_Detected”. In addition, the MIC in [3] amounted to 8 µg/mL; in data set [4] it was 4 µg/mL. Besides, the TdeltaS in data set [11] is -9.6 kcal/mol. Further, the fold change (FC) in data set [5] fell in the range of 2 to 4. Further, the deltaG in data set [12] is -7.18 kcal/mol. Further, the Activity result in [13] was “Non-Toxic”. The inhibition in [6] was in the range of 90 to 95%. Also, the pIC50 in data set [7] is 6.77. Moreover, in [14], the pKd (commonly the negative decadic logarithm of the Kd, by convention in mol/L) was 5.26. Further, the Stability result in data set [9] is given as “Stable”. Further, the deltaH in data set [15] is -16.8 kcal/mol.
As to `CSCC[C@H](NC(=O)c1ccc(Cl)cc1)C(=O)O`, in data set [16], the Drug metabolism entry is “Metabolite_Detected”. Also, in data set [10], the result was Active. This molecule also had a Retention_time in data set [17] of 4.2 min.
As for `CSCC[C@H](NC(=O)c1cccc(Br)c1)C(=O)SCC(=O)O`, the inhibition entry in data set [1] and in data set [2] was “inactive” in each case. Also, the MIC in data set [3] amounted to 16 µg/mL; in data set [4], 4 µg/mL. The fold change (FC) in data set [5] lay within 2 to 4. Further, in [6], the inhibition is 90 to 95%. In addition, in data set [7], the pIC50 is 5.92.
On to `CSCC[C@H](NC(=O)c1ccc(Cl)cc1)C(=O)SCC(=O)O`, for which the inhibition result in data set [1] and in data set [2] was “inactive” each time. Also, the Drug metabolism result in data set [8] is recorded as “Metabolite_Detected”. Further, the MIC was determined as 16 µg/mL in data set [3] and 4 µg/mL in data set [4]. In addition, the TdeltaS in data set [11] is -21.8 kcal/mol. The fold change (FC) in data set [5] lay within 2 to 4. Also, in [12], the deltaG is -6.43 kcal/mol. Moreover, the Activity entry in [13] is on record as “Non-Toxic”. In data set [18], the outcome was Active. This molecule also showed an inhibition in data set [6] of 90 to 95%. Besides, in data set [7], the pIC50 is 6.03. The molecule further gave a pKd in data set [14] of 4.71. The same molecule yielded a Retention_time in data set [17] of 4.5 min. Moreover, the Stability entry in data set [9] is “Stable”. The deltaH in data set [15] is -28.2 kcal/mol.
In the case of `O=C(O)CSC(=O)[C@H](Cc1c[nH]c2ccccc12)NC(=O)c1cccc([N+](=O)[O-])c1`, the inhibition entry in [1] and in data set [2] was “inactive” in each case. For the same molecule, the MIC in data set [3] stood at 16 µg/mL; in data set [4], 4 µg/mL. In addition, the fold change (FC) in data set [5] is 2 to 4. Moreover, in data set [6], the inhibition is 90 to 95%. Moreover, in [7], the negative-log IC50 (pIC50) is 6.10.
Turning to `O=C(O)CSC(=O)[C@H](Cc1c[nH]c2ccccc12)NC(=O)c1ccc(Cl)cc1`, the inhibition result in [1] and in [2] was “inactive” each time. The MIC in data set [3] amounted to 8 µg/mL; in [4], 4 µg/mL. Besides, in data set [5], the fold change (FC) lay in the range of 2 to 4. Besides, in data set [6], the inhibition lay within 90 to 95%. Moreover, the pIC50 in data set [7] is 6.72.
As to `O=C(O)CSC(=O)[C@H](Cc1c[nH]c2ccccc12)NC(=O)c1cccc(Br)c1`, the inhibition result in data set [1] and in [2] was “inactive” in each case. The MIC was determined as 16 µg/mL in [3] and 4 µg/mL in data set [4]. Further, in data set [5], the fold change (FC) lay within 2 to 4. Moreover, the inhibition in [6] lay in the range of 90 to 95%. The same molecule had a pIC50 in data set [7] of 6.21.
